Measurements collected from several papers.
Cell line: PC-3
Observed: cell growth or viability

SMILES	method	time	IC50 [µM]
CCn1cnc2ccc(/C=C/C(=O)NO)cc2c1=O	SRB	48 h	7.04
COc1ccc(NC(=O)Nc2ccc(OCc3nccc(OCC(F)(F)F)c3C)cc2)cc1	MTT	72 h	89.1
N=C(Nc1ccccc1)c1cc2c(-c3ccccc3)n[nH]c2c(Nc2ccccc2)n1	MTS	48 h	1.2
Cc1cc(C)cc(COc2cc3c(cc2OCc2cc(C)cc(C)c2)[C@H]2C[C@](O)(Cc4cn(Cc5cccnc5)nn4)C[C@H](C)N2CC3)c1	MTT		0.638
COC1=CC(=O)N(C(=O)[C@@H](CCC(Cl)(Cl)Cl)NC(=O)C(C)(C)C)[C@@H]1CCC(Cl)(Cl)Cl	resazurin	72 h	13
Cc1cc(C)cc(COc2cc3c(cc2OCc2cc(C)cc(C)c2)[C@H]2C[C@](O)(Cc4cn(Cc5ccc(Cl)c(Cl)c5)nn4)C[C@H](C)N2CC3)c1	MTT		0.381
CCN(CC)CCCn1cccc1/C=N/NC(=O)Nc1cc2c(Nc3ccc(F)c(Cl)c3)ncnc2cc1O[C@H]1CCOC1	MTT	72 h	2.24
COc1c(C)cnc(COc2ccc(NC(=O)Nc3ccc(F)cc3)cc2)c1C	MTT	72 h	43.3
CCCCc1ccc2[nH]c(NC(=O)OC)nc2c1	CCK-8	72 h	0.15
CC(C)C(=O)Nc1ccc([N+](=O)[O-])c(C(F)(F)F)c1	CCK-8	48 h	> 50
COc1cccc2c1C(=O)c1c(O)c3c(c(O)c1C2=O)C[C@@](O)(C(=O)CO)C[C@@H]3O[C@H]1C[C@H](N)[C@H](O)[C@H](C)O1	MTT	72 h	2.35
COc1cc(Nc2nc(CN)cc3c(-c4ccccc4)n[nH]c23)cc(OC)c1OC	MTS	48 h	3.5
Cc1cc(C)cc(COc2cc3c(cc2OCc2cc(C)cc(C)c2)[C@H]2C[C@](O)(Cc4cn(Cc5ccc(O)cc5)nn4)C[C@H](C)N2CC3)c1	MTT		0.79
COCCCOc1ccnc(COc2ccc(NC(=O)Nc3cc(F)cc(F)c3)cc2)c1C	MTT	72 h	> 100
C=CC(=O)Nc1ccc(CCn2cc(C[C@@]3(O)C[C@@H]4c5cc(OCc6cc(C)cc(C)c6)c(OCc6cc(C)cc(C)c6)cc5CCN4[C@@H](C)C3)nn2)cc1	MTT		0.252
O=C(N/N=C/c1cccn1CCCN1CCCCC1)Nc1cc2c(Nc3ccc(F)c(Cl)c3)ncnc2cc1O[C@H]1CCOC1	MTT	72 h	0.15
COc1ccc(/C=C/c2cc(C)no2)cc1OC	MTT	72 h	> 100
COCCCOc1ccnc(COc2ccc(NC(=O)Nc3cccc(C(F)(F)F)c3)cc2)c1C	MTT	72 h	> 100
CCOC(=O)c1cc2cc(Nc3ncnc4cc(OCCCN5CCC(C)CC5)c(OC)cc34)ccc2s1	MTT		> 100
Cc1cc(C)cc(COc2cc3c(cc2OCc2cc(C)cc(C)c2)[C@H]2C[C@](O)(Cc4cn(Cc5cc(C(F)(F)F)cc(C(F)(F)F)c5)nn4)C[C@H](C)N2CC3)c1	MTT		0.406

SMILES	method	time	IC50 [µM]
CCCCCCCCCc1ccc(C(=O)Nc2cc(C)ccc2C(=O)OC)cc1	MTT		> 120
COc1cccc2c1C(=O)c1c(O)c3c(c(O)c1C2=O)C[C@@](O)(C(=O)CO)C[C@@H]3O[C@H]1C[C@H](N)[C@H](O)[C@H](C)O1	MTS	48 h	0.68
O=C(/C=C/c1ccc2c(=O)n(CC3CCCC3)cnc2c1)NO	SRB	48 h	2.49
COc1cc2ncnc(Nc3ccc(F)c(Cl)c3)c2cc1NC(=O)N/N=C/c1cccn1CCN1CCCC1	MTT	72 h	1.24
COc1ccc(NC(=O)Nc2ccc(OCc3nccc(OC)c3OC)cc2)cc1	MTT	72 h	46.4
Cc1cc(C)cc(COc2cc3c(cc2OCc2cc(C)cc(C)c2)[C@H]2C[C@](O)(Cc4cn(Cc5ccncc5)nn4)C[C@H](C)N2CC3)c1	MTT		0.167
COc1cc(Nc2nccc(-c3cnn4nc(OC)ccc34)n2)cc(C(F)(F)F)c1	ATP luminescence		0.37
Cc1cc(C)cc(COc2cc3c(cc2OCc2cc(C)cc(C)c2)[C@H]2C[C@](O)(Cc4cn(Cc5ccc(S(C)(=O)=O)cc5)nn4)C[C@H](C)N2CC3)c1	MTT		0.223
COCCCOc1ccnc(COc2ccc(NC(=O)Nc3ccc(Cl)c(C(F)(F)F)c3)cc2)c1C	MTT	72 h	> 100
Cc1cc(C)cc(COc2cc3c(cc2OCc2cc(C)cc(C)c2)[C@H]2C[C@](O)(Cc4cn(CC5CCCCC5)nn4)C[C@H](C)N2CC3)c1	MTT		0.384
COc1cc2ncnc(Nc3ccc(F)c(Cl)c3)c2cc1NC(=O)N/N=C/CN1CCOCC1	MTT	72 h	3.3
Cc1c(OCC(F)(F)F)ccnc1COc1ccc(NC(=O)Nc2ccc(F)cc2)cc1	MTT	72 h	60.2
COc1cc2ncnc(Nc3ccc(F)c(Cl)c3)c2cc1NC(=O)N/N=C/c1cccn1CCCN(C)C	MTT	72 h	0.03
COc1ccnc(COc2ccc(NC(=O)Nc3ccc(F)cc3)cc2)c1OC	MTT	72 h	50.1
CN(C)CCCn1cccc1/C=N/NC(=O)Nc1cc2c(Nc3ccc(F)c(Cl)c3)ncnc2cc1O[C@H]1CCOC1	MTT	72 h	3.74
[Cl-].[Cl-].[Cl-].[Fe+3]	resazurin	72 h	4800
COc1cc2ncnc(Nc3ccc(F)c(Cl)c3)c2cc1NC(=O)N/N=C/c1cccn1CCN(C)C	MTT	72 h	1.25
COc1cc(Nc2nc(CNCc3ccccc3)cc3c(-c4ccccc4)n[nH]c23)cc(OC)c1OC	MTS	48 h	4.3
CN1CCN(CCn2cccc2/C=N/NC(=O)Nc2cc3c(Nc4ccc(F)c(Cl)c4)ncnc3cc2O[C@H]2CCOC2)CC1	MTT	72 h	1.89
COc1ccc2c(N(C)c3ccc(/C(C)=N/OCCN)cc3)c3c(Cl)coc3nc2c1	trypan blue	72 h	1.59
